Experimental data from publication PMC3954597 (Biochemistry, 2014).
Changes are numbered by the printed parent chain. Several values for one entry are separate records, joined by “and”; a condition that tells them apart may be missing. Identical values can stand only once. Like-named read-outs stand apart in the source and are kept apart here.

Experiments:
R47E PTP1B = molecular target: T1, R47E PTP1B (Homo sapiens, UniProt P18031, R47E); experiment: PTP assay, R47E PTP1B; type: biochemical
T1 sequence (P18031 1-321 R47E): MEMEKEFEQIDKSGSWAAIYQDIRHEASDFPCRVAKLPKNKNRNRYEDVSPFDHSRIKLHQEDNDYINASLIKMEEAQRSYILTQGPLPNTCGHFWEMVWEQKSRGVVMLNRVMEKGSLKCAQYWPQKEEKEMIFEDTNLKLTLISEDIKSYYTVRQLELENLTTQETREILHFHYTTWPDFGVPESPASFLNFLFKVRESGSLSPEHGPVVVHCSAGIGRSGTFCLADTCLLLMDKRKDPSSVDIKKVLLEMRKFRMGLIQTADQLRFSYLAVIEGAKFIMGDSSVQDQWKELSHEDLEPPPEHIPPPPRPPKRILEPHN
In short: (§1)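 E. coli-expressed catalytic domains were used: wild-type, R24M or R47E PTP1B (aa 1–321), and SHP-1 (aa 205–595). Reactions started with PTP (0.5–20000 nM final) and dephosphorylation was monitored continuously at 282 nm. kcat, KM and kcat/KM came from initial-rate fits (Michaelis–Menten, or V = kcat[E][S]/KM when KM >> [S]) or from fits of progress curves.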

R24M PTP1B = molecular target: T2, R24M PTP1B (Homo sapiens, UniProt P18031, R24M); experiment: PTP assay, R24M PTP1B; type: biochemical
T2 sequence (P18031 1-321 R24M): T1 sequence (P18031 1-321 R47E) with R24M, E47R
In short: as §1

SHP-1 [1] = molecular target: T3, SHP-1 (Homo sapiens, UniProt P29350); settings: catalytic domain; cited from earlier work
SHP-1 [2] = molecular target: T3, SHP-1; experiment: PTP assay, SHP-1; type: biochemical; settings: catalytic domain; 100 mM HEPES pH 7.4; monitored at 282 nm
In short: as §1

SHP-2 = molecular target: T4, SHP-2 (Homo sapiens, UniProt Q06124); experiment: PTP assay, SHP-2; type: biochemical; settings: catalytic domain; 100 mM HEPES pH 7.4; monitored at 282 nm
T4 sequence (Q06124 199-593): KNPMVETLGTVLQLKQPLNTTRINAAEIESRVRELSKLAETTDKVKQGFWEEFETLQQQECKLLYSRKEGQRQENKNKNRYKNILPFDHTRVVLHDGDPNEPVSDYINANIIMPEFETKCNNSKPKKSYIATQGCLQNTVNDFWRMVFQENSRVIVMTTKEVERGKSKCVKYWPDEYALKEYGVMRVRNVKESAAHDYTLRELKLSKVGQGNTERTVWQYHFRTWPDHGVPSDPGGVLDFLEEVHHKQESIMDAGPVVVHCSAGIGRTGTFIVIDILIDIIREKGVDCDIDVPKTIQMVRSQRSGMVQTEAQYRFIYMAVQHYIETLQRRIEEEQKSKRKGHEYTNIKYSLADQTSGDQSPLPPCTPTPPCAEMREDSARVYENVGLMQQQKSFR
In short: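 His-tagged catalytic domains were made in E. coli: PTPD2 aa 876–1187 and PTPRC aa 620–1236 with N-terminal tags, PTPD1 aa 875–1174 and SHP-2 aa 199–593 with C-terminal tags. Enzyme was added at 0.5–20000 nM final. A282 (Δε 1102 M−1 cm−1) was followed. Constants came from Michaelis–Menten fits of initial rates (<60 s), or from fits of progress curves run to substrate depletion.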

T3 sequence (P29350 205-595): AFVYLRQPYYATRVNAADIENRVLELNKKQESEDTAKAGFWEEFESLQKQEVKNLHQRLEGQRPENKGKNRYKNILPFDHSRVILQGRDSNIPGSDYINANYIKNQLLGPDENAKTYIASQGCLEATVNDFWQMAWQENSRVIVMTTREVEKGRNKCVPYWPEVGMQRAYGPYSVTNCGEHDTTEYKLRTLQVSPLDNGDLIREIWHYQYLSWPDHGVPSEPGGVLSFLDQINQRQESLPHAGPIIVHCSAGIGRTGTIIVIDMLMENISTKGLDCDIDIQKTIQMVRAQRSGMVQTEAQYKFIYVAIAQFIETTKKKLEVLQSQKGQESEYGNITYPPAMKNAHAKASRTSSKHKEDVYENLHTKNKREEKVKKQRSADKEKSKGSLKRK

Row | Substance | Km (R47E PTP1B; R47E PTP1B aa 1–321, pH 7.4) | kcat (R47E PTP1B; R47E PTP1B aa 1–321, pH 7.4) | kcat/KM x 10^7 (R47E PTP1B; R47E PTP1B aa 1–321, pH 7.4) | WT/R47E (R47E PTP1B; ratio of kcat/KM, WT over R47E PTP1B (fold decrease by the mutation)) | Km (R24M PTP1B; R24M PTP1B aa 1–321, pH 7.4) | kcat (R24M PTP1B; R24M PTP1B aa 1–321, pH 7.4) | kcat/KM x 10^7 (R24M PTP1B; R24M PTP1B aa 1–321, pH 7.4) | WT/R24M (R24M PTP1B; ratio of kcat/KM, WT over R24M PTP1B (fold reduction by the mutation)) | Km (SHP-1 [1]) | kcat (SHP-1 [1]) | kcat/KM x10^6 (SHP-1 [1]) | kcat/KM x10^6 (SHP-1 [2]) | kcat/KM x10^6 (SHP-2)
1 | Ac-SASASpYSASA-NH2 | 12 ± 1 µM | 35 ± 1 s⁻¹ | 0.29 x 10^7 M^−1 s^−1 | 0.79 | 14 ± 0.6 µM | 42 ± 2 s⁻¹ | 0.30 x 10^7 M^−1 s^−1 | 0.77 | 1990 µM and 2000 µM | 26 ± 4 s^−1 and 26 ± 4 ^c s^−1 | 0.013 x10^6 M^−1 s^−1 |  | 
2 | Ac-YRKRFpYRYKF-NH2 |  |  |  |  |  |  |  |  |  |  |  | 0.00023 x10^6 M^−1 s^−1 | 0.00015 x10^6 M^−1 s^−1
